Test results taken from ChEMBL document CHEMBL1122522, “Conformationally restricted retinoids” (1984).

Assays:
Cricetinae gen. sp. [1] = assay: Activity of compound the was expressed as ratio of active hamster tracheal organ cultures(TOC) to the total cultures at 10e-10 M concentration; 1/7; type: functional, Cricetulus griseus, Trachea
Outline: (§1)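 Tracheal organ cultures came from vitamin A-deficient hamsters. Each culture was scored for reversal of keratinization and reported as active cultures out of total cultures at each retinoid concentration tested (10⁻⁸ to 10⁻¹² M). The protocol followed earlier published methods.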

Cricetinae gen. sp. [2] = assay: Molarity required to effect reversal of keratinization in 50% of cultures.; type: functional, Cricetulus griseus
Cricetinae gen. sp. [3] = assay: Activity of compound the was expressed as ratio of active hamster tracheal organ cultures(TOC) to the total cultures at 10e-9 M concentration; 2/7; type: functional, Cricetulus griseus, Trachea; outline: as §1
Cricetinae gen. sp. [4] = assay: Activity of compound the was expressed as ratio of active hamster tracheal organ cultures(TOC) to the total cultures at 10e-8 M concentration; 3/7; type: functional, Cricetulus griseus, Trachea; outline: as §1
[5] = target: T1, Ornithine decarboxylase (Mus musculus) (UniProt P00860); assay: Inhibition of the induction of ornithine decarboxylase in mouse epidermis by the tumor promoter 12-O-tetradecanoylphorbol-13-acetate (ODC) at dose 17 nmol * * inhibition not significant
T1 sequence (whole entry): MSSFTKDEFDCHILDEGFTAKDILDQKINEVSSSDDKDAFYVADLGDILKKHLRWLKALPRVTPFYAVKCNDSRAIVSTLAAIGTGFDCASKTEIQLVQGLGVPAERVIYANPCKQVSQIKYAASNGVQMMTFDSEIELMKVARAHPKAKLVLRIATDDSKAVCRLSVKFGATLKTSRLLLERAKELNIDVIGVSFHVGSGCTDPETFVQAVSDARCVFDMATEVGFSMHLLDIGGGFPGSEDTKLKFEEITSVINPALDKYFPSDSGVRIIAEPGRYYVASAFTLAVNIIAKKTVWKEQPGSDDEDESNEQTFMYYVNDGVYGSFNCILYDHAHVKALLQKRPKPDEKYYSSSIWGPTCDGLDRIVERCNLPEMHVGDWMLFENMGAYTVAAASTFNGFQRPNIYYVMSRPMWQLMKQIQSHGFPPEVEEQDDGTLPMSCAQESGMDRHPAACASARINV

[6] = target: T1, Ornithine decarboxylase (Mus musculus); assay: Inhibition of the induction of ornithine decarboxylase in mouse epidermis by the tumor promoter 12-O-tetradecanoylphorbol-13-acetate (ODC) at dose 1.7 nmol * * inhibition not significant
Cricetinae gen. sp. [7] = assay: Activity of compound the was expressed as ratio of active hamster tracheal organ cultures(TOC) to the total cultures at 10e-9 M concentration; 5/19; type: functional, Cricetulus griseus, Trachea; outline: as §1
Cricetinae gen. sp. [8] = assay: Activity of compound the was expressed as ratio of active hamster tracheal organ cultures(TOC) to the total cultures at 10e-10 M concentration; 12/14; type: functional, Cricetulus griseus, Trachea; outline: as §1
Cricetinae gen. sp. [9] = assay: Activity of compound the was expressed as ratio of active hamster tracheal organ cultures(TOC) to the total cultures at 10e-8 M concentration; 7/7; type: functional, Cricetulus griseus, Trachea; details: at 0.01 µM
Cricetinae gen. sp. [10] = assay: Activity of compound the was expressed as ratio of active hamster tracheal organ cultures(TOC) to the total cultures at 10e-9 M concentration; 7/7; type: functional, Cricetulus griseus, Trachea; outline: as §1
Mus musculus [11] = species on record: Mus musculus; assay: Tested for relative activity in a 20-week anti-papilloma experiment in female CD-1 mice at dose 170 nmol; type: functional
Outline: (§2)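 Female Charles River CD-1 mice, 8 weeks old, in random groups of 25–30, were shaved 2 days before initiation with 200 nmol DMBA in acetone on the back. From 2 weeks on, 8.5 nmol TPA was applied twice weekly for 20 weeks. Retinoid in 0.2 mL acetone, or acetone alone for controls, was given 1 h before each TPA dose. Papillomas were counted weekly, and mean papillomas per mouse were compared with controls at 20 weeks.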

Mus musculus [12] = species on record: Mus musculus; assay: Tested for relative activity in a 20-week anti-papilloma experiment in female CD-1 mice at dose 17 nmol; type: functional; outline: as §2
Mus musculus [13] = species on record: Mus musculus; assay: Percent decrease in average number of papillomas 170 at dose; type: functional; outline: as §2
Mus musculus [14] = species on record: Mus musculus; assay: Percent decrease in average number of papillomas 17 at dose; type: functional; outline: as §2
[15] = target: T1, Ornithine decarboxylase (Mus musculus); assay: TInhibition of the induction of ornithine decarboxylase in mouse epidermis by the tumor promoter 12-O-tetradecanoylphorbol-13-acetate (ODC) at dose 1.7 nmol
[16] = target: T1, Ornithine decarboxylase (Mus musculus); assay: Inhibition of the induction of ornithine decarboxylase in mouse epidermis by the tumor promoter 12-O-tetradecanoylphorbol-13-acetate (ODC)) at dose 17 nmol
[17] = Mortality range in days at dose 300 umol/kg day; 14-15; type: functional, Mus musculus
Outline: (§3)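 Adult female Swiss mice (20–25 g) had chow and water ad libitum. The retinoid was homogenized as a suspension in aqueous 8% Cremophor EL plus 10% propylene glycol. It was given ip as 10 weekday injections over 14 days. Controls received vehicle alone. Survivors were weighed on days 1, 5, 10 and 15, and dates of death were recorded. Survival was scored at days 8 and 15.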

[18] = Mortality range in days at dose 600 umol/kg day; 9-10; type: functional, Mus musculus; outline: as §3
[19] = Percent survivors at dose 100 umol/kg day; type: functional, Mus musculus; outline: as §3
[20] = Percent survivors at dose 200 umol/kg day; type: functional, Mus musculus; outline: as §3
[21] = Percent survivors at dose 300 umol/kg day; type: functional, Mus musculus; outline: as §3
[22] = Percent survivors at dose 30 umol/kg day; type: functional, Mus musculus; outline: as §3
[23] = Percent survivors at dose 600 umol/kg day; type: functional, Mus musculus; outline: as §3
Cricetinae gen. sp. [24] = assay: Activity of compound the was expressed as ratio of active hamster tracheal organ cultures(TOC) to the total cultures at 10e-10 M concentration; 6/13; type: functional, Cricetulus griseus, Trachea; outline: as §1
Cricetinae gen. sp. [25] = assay: Activity of compound the was expressed as ratio of active hamster tracheal organ cultures(TOC) to the total cultures at 10e-11 M concentration; 1/5; type: functional, Cricetulus griseus, Trachea; outline: as §1
Cricetinae gen. sp. [26] = assay: Activity of compound the was expressed as ratio of active hamster tracheal organ cultures(TOC) to the total cultures at 10e-9 M concentration; 11/12; type: functional, Cricetulus griseus, Trachea; outline: as §1

## CCOC(=O)c1ccc([C@H]2CC2c2ccc3c(c2)C2CCC3C2)cc1 (stereo partly drawn)
Cricetinae gen. sp. [1]
  Activity: 1%
Cricetinae gen. sp. [2]
  ED50: >1e-08
Cricetinae gen. sp. [3]
  Activity: 29%
Cricetinae gen. sp. [4]
  Activity: 3%
[5]
  inhibition: 4%
[6]
  inhibition: 0%

## CCOC(=O)/C=C(C)/C=C/C=C(C)/C=C/C1=CC2CCC1C2 (stereo not drawn)
Cricetinae gen. sp. [2]
  ED50: >1e-09
Cricetinae gen. sp. [7]
  Activity: 26%

## C/C(=C\c1ccc(C(=O)O)cc1)c1ccc2c(c1)C(C)(C)CCS2
Cricetinae gen. sp. [8]
  Activity: 12%
Cricetinae gen. sp. [2]
  ED50: 5e-11
Cricetinae gen. sp. [9]
  Activity: 7%
Cricetinae gen. sp. [10]
  Activity: 100%
Mus musculus [11]
  Activity: 38%
Mus musculus [12]
  Activity: 53%
Mus musculus [13]
  Decrease: 93.6%
Mus musculus [14]
  Decrease: 93.4%
[15]
  inhibition: 68%
[16]
  inhibition: 85%
[17]
  Mortality range: 15 days
[18]
  Mortality range: 10 days
[19]
  Survivors at day 8: 100%
  Survivors at day 15: 100%
[20]
  Survivors at day 8: 100%
[21]
  Survivors at day 8: 100%
  Survivors at day 15: 80%
[22]
  Survivors at day 15: 100%
[23]
  Survivors at day 8: 100%
  Survivors at day 15: 0%

## CC1=C(/C=C/c2ccc3cc(C(=O)O)ccc3c2)C(C)(C)CCC1
Cricetinae gen. sp. [24]
  Activity: 6%
Cricetinae gen. sp. [25]
  Activity: 1%
Cricetinae gen. sp. [26]
  Activity: 92%
Cricetinae gen. sp. [2]
  ED50: 1e-10
Cricetinae gen. sp. [9]
  Activity: 7%
